# Results as given in ChEMBL document CHEMBL1146752, “Oxamyl dipeptide caspase inhibitors developed for the treatment of stroke” (Bioorg Med Chem Lett, 2004).
# How the values were obtained:
# Rattus norvegicus = species on record: Rattus norvegicus; assay: Inhibitory activity evaluated against rat Con A embryonic cortical neurons in cellular assay; type: functional
# Jurkat = assay: Inhibitory activity evaluated against human jurkat cell line in cellular assay; type: functional, cell-based
# Procedure, shortened: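 Human Jurkat cells, in an assay where caspase-8 is relevant but other caspases also contribute. Run for 24 h at 37 °C. Read-out is IC50 (µM).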
# THP-1 = assay: Inhibitory activity evaluated against human THP-1 cell line in cellular assay; type: functional, cell-based
# Procedure, shortened: (§1)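 Human cells (monocytes; THP-1 line) in a caspase-1-dependent cellular assay run for 24 h at 37 °C. Read-out is IC50 (µM).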
# SKW 6.4 = assay: Inhibitory activity was evaluated against human SKW 6.4 cell line in cellular assay; type: functional, cell-based
# Procedure, shortened: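 Cellular assay (Con A; SKW 6.4 cells) run for 24 h at 37 °C. Read-out is IC50 (µM).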
# Caspase-9 = biological target: T1, Caspase-9 (Homo sapiens, UniProt P55211); assay: Binding affinity towards human Caspase-9
# T1 sequence (P55211 whole entry): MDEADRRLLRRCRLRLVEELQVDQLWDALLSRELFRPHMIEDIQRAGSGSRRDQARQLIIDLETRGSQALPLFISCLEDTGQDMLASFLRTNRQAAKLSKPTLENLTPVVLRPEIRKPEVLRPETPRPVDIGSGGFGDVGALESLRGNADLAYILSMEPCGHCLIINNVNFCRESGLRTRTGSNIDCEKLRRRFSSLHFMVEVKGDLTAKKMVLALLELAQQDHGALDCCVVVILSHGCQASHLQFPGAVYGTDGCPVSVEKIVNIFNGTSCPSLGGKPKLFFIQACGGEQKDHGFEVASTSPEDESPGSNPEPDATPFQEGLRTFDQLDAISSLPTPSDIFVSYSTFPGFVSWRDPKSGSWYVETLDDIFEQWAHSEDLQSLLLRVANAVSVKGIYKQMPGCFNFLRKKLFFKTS
# Homo sapiens [1] = species on record: Homo sapiens; assay: Inhibitory activity against human monocyte at the concentration of 10 uM; type: functional
# Procedure, shortened: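 Human monocyte caspase-1-dependent cellular assay. Compound tested at a single 10 µM concentration. Read-out is percent inhibition.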
# Homo sapiens [2] = species on record: Homo sapiens; assay: Inhibitory activity against human monocyte; type: functional; procedure, shortened: as §1
Structure (SMILES),IC50 (Jurkat),IC50 (THP-1),IC50 (SKW 6.4),IC50 (Caspase-9),IC50 (Homo sapiens [2]),IC50 (Rattus norvegicus),inhibition at 10 µM (Homo sapiens [1])
CC(C)[C@H](NC(=O)C(=O)NC1CCCCC1)C(=O)N[C@@H](CC(=O)O)C(=O)COc1c(F)c(F)cc(F)c1F,0.06 µM,0.72 µM,1.78 µM,–,–,6.12 µM,–
CC(C)[C@H](NC(=O)C(=O)NCCc1ccccc1)C(=O)N[C@@H](CC(=O)O)C(=O)COc1c(F)c(F)cc(F)c1F,4.7 µM,0.08 µM,0.61 µM,–,–,3.5 µM,–
CC(C)[C@H](NC(=O)C(=O)NC1CCCc2ccccc21)C(=O)N[C@@H](CC(=O)O)C(=O)COc1c(F)c(F)cc(F)c1F (stereo partly drawn),0.37 µM,2.91 µM,0.86 µM,–,–,2.4 µM,–
CC(C)[C@H](NC(=O)C(=O)Nc1ccccc1C(C)(C)C)C(=O)N[C@@H](CC(=O)O)C(=O)COc1c(F)c(F)cc(F)c1F,0.0022 µM,1.85 µM,0.34 µM,–,–,5.68 µM,–
CC(C)[C@H](NC(=O)C(=O)Nc1ccccc1Cc1ccccc1)C(=O)N[C@@H](CC(=O)O)C(=O)COc1c(F)c(F)cc(F)c1F,0.009 µM,0.18 µM,1.56 µM,–,–,2 µM,–
CC(C)C[C@H](NC(=O)CNc1cccc2ccccc12)C(=O)N[C@H](C=O)CC(=O)O,–,–,–,0.16 µM,–,–,18%
CC(C)[C@H](NC(=O)C(=O)NN(C(=O)c1ccccc1)c1ccccc1)C(=O)N[C@@H](CC(=O)O)C(=O)COc1c(F)c(F)cc(F)c1F,0.07 µM,0.63 µM,2.01 µM,–,–,2.3 µM,–
CC(C)[C@H](NC(=O)C(=O)NC12CC3CC(CC(C3)C1)C2)C(=O)N[C@@H](CC(=O)O)C(=O)COc1c(F)c(F)cc(F)c1F,1.76 µM,1.79 µM,0.72 µM,–,–,3.5 µM,–
COc1cc(CNC(=O)C(=O)N[C@H](C(=O)N[C@@H](CC(=O)O)C(=O)COc2c(F)c(F)cc(F)c2F)C(C)C)cc(OC)c1OC,1.55 µM,3.5 µM,18.3 µM,–,–,9 µM,–
CC(C)[C@H](NC(=O)C(=O)Nc1cc(F)c(F)c(F)c1F)C(=O)N[C@@H](CC(=O)O)C(=O)COc1c(F)c(F)cc(F)c1F,0.04 µM,0.57 µM,1.19 µM,–,–,3.5 µM,–
CC(C)C[C@H](NC(=O)C(=O)Nc1cccc2ccccc12)C(=O)N[C@H](C=O)CC(=O)O,–,–,–,0.23 µM,3.08 µM,–,79%
CC(C)[C@H](NC(=O)C(=O)Nc1ccccc1-c1ccccc1)C(=O)N[C@@H](CC(=O)O)C(=O)COc1c(F)c(F)cc(F)c1F,0.2 µM,0.16 µM,0.48 µM,–,–,2.5 µM,–
CC(C)[C@H](NC(=O)C(=O)NN(c1ccccc1)c1ccccc1)C(=O)N[C@@H](CC(=O)O)C(=O)COc1c(F)c(F)cc(F)c1F,0.19 µM,0.78 µM,2.24 µM,–,–,4.87 µM,–
CC(C)[C@H](NC(=O)C(=O)Nc1ccc2cc3ccccc3cc2c1)C(=O)N[C@@H](CC(=O)O)C(=O)COc1c(F)c(F)cc(F)c1F,0.15 µM,0.66 µM,0.75 µM,–,–,0.55 µM,–
CC(C)[C@H](NC(=O)C(=O)Nc1ccccc1Oc1ccccc1)C(=O)N[C@@H](CC(=O)O)C(=O)COc1c(F)c(F)cc(F)c1F,0.66 µM,1.77 µM,1.78 µM,–,–,2.5 µM,–
CC(C)C[C@H](NC(=O)COc1cccc2ccccc12)C(=O)N[C@H](C=O)CC(=O)O,–,–,–,2.72 µM,–,–,17%
CC(C)[C@H](NC(=O)C(=O)Nc1cccc2cc3ccccc3cc12)C(=O)N[C@@H](CC(=O)O)C(=O)COc1c(F)c(F)cc(F)c1F,0.01 µM,0.22 µM,1.96 µM,–,–,0.85 µM,–
CC(C)[C@H](NC(=O)C(=O)Nc1ccc(Cl)c2ccccc12)C(=O)N[C@@H](CC(=O)O)C(=O)COc1c(F)c(F)cc(F)c1F,0.03 µM,0.61 µM,2.45 µM,–,–,0.75 µM,–
CCCCCCCc1ccc(NC(=O)C(=O)N[C@H](C(=O)N[C@@H](CC(=O)O)C(=O)COc2c(F)c(F)cc(F)c2F)C(C)C)cc1,0.27 µM,6.6 µM,13 µM,–,–,> 50 µM,–

# Second part, led by results:
IC50 (Jurkat),IC50 (THP-1),IC50 (SKW 6.4),IC50 (Caspase-9),IC50 (Homo sapiens [2]),Structure (SMILES),IC50 (Rattus norvegicus),inhibition at 10 µM (Homo sapiens [1])
0.019 µM,1.21 µM,0.92 µM,–,–,CC(C)[C@H](NC(=O)C(=O)Nc1ccc(F)cc1)C(=O)N[C@@H](CC(=O)O)C(=O)COc1c(F)c(F)cc(F)c1F,2 µM,–
0.01 µM,0.41 µM,0.15 µM,–,–,CC(C)[C@H](NC(=O)C(=O)Nc1ccc(I)cc1F)C(=O)N[C@@H](CC(=O)O)C(=O)COc1c(F)c(F)cc(F)c1F,0.7 µM,–
0.136 µM,0.38 µM,1.63 µM,–,–,CC(C)[C@H](NC(=O)C(=O)Nc1c(F)cccc1F)C(=O)N[C@@H](CC(=O)O)C(=O)COc1c(F)c(F)cc(F)c1F,1 µM,–
0.097 µM,0.68 µM,0.5 µM,–,–,CC(C)[C@H](NC(=O)C(=O)Nc1ccccc1F)C(=O)N[C@@H](CC(=O)O)C(=O)COc1c(F)c(F)cc(F)c1F,0.97 µM,–
0.14 µM,1.43 µM,2.2 µM,–,–,CC(C)[C@H](NC(=O)C(=O)Nc1ccccn1)C(=O)N[C@@H](CC(=O)O)C(=O)COc1c(F)c(F)cc(F)c1F,9.4 µM,–
0.31 µM,0.4 µM,1.2 µM,–,–,COc1ccccc1NC(=O)C(=O)N[C@H](C(=O)N[C@@H](CC(=O)O)C(=O)COc1c(F)c(F)cc(F)c1F)C(C)C,2.5 µM,–
0.081 µM,1.5 µM,1.54 µM,–,–,CC(C)[C@H](NC(=O)C(=O)Nc1ccccc1I)C(=O)N[C@@H](CC(=O)O)C(=O)COc1c(F)c(F)cc(F)c1F,1 µM,–
2.35 µM,6.58 µM,9.9 µM,–,–,CC(C)[C@H](NC(=O)C(=O)NNc1ccccc1)C(=O)N[C@@H](CC(=O)O)C(=O)COc1c(F)c(F)cc(F)c1F,20 µM,–
0.17 µM,1.44 µM,19.1 µM,–,–,CC(C)[C@H](NC(=O)C(=O)Nc1cnccn1)C(=O)N[C@@H](CC(=O)O)C(=O)COc1c(F)c(F)cc(F)c1F,5.9 µM,–
0.43 µM,0.07 µM,0.94 µM,–,–,CC(C)[C@H](NC(=O)C(=O)Nc1ccccc1)C(=O)N[C@@H](CC(=O)O)C(=O)COc1c(F)c(F)cc(F)c1F,1.5 µM,–
0.041 µM,1.28 µM,0.27 µM,–,–,CC(C)[C@H](NC(=O)C(=O)Nc1ccc2c(c1)CCC2)C(=O)N[C@@H](CC(=O)O)C(=O)COc1c(F)c(F)cc(F)c1F,1 µM,–
0.0017 µM,0.82 µM,0.23 µM,–,–,CC(C)[C@H](NC(=O)C(=O)Nc1ccccc1C(F)(F)F)C(=O)N[C@@H](CC(=O)O)C(=O)COc1c(F)c(F)cc(F)c1F,0.65 µM,–
15.8 µM,5.67 µM,30.1 µM,–,–,CC(C)[C@H](NC(=O)C(=O)Nc1ccncc1)C(=O)N[C@@H](CC(=O)O)C(=O)COc1c(F)c(F)cc(F)c1F,50 µM,–
